Test results as given in ChEMBL document CHEMBL5104202, “Structure-Uptake Relationship Studies of Oxazolidinones in Gram-Negative ESKAPE Pathogens” (J Med Chem, 2022).
Converted amounts (≈) assume the structure as drawn.

Tests used:
[1] = tested on: Escherichia coli; assay: Antibacterial activity against Escherichia coli SQ110 DTC C2610A incubated for 24 hrs by twofold serial dilution method; type: functional
How it was run: (§1)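 E. coli SQDTC (TolC-deficient, single rRNA operon) carrying LZD-resistant 23S rRNA substitutions. Compounds come from 10 mM DMSO stocks and are twofold serially diluted in 96-well plates.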

[2] = tested on: Pseudomonas aeruginosa; assay: Antibacterial activity against efflux pump lacking Pseudomonas aeruginosa assessed as inhibition of bacterial growth; type: functional, organism-based
[3] = tested on: Escherichia coli; assay: Antibacterial activity against recombinant OM pore producing Escherichia coli assessed as inhibition of bacterial growth; type: functional, organism-based
[4] = tested on: Acinetobacter baumannii; assay: Antibacterial activity against efflux pump lacking/recombinant OM pore producing Acinetobacter baumannii assessed as inhibition of bacterial growth; type: functional, organism-based
[5] = tested on: Escherichia coli; assay: Antibacterial activity against Escherichia coli SQ110 incubated for 24 hrs by twofold serial dilution method; type: functional
How it was run: (§2)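 MICs by twofold serial dilution in 96-well plates from 10 mM DMSO stocks. Cultures grown in the indicated media; for E. coli, A. baumannii and P. aeruginosa, inducers were 0.1% arabinose, 1% arabinose and 0.1 mM IPTG respectively.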

[6] = tested on: Pseudomonas aeruginosa; assay: Antibacterial activity against recombinant OM pore producing Pseudomonas aeruginosa assessed as inhibition of bacterial growth; type: functional, organism-based
[7] = tested on: Staphylococcus aureus; assay: Antibacterial activity against Staphylococcus aureus ATCC 25923 incubated for 24 hrs by twofold serial dilution method; type: functional; how it was run: as §2
[8] = tested on: Pseudomonas aeruginosa; assay: Antibacterial activity against wild type Pseudomonas aeruginosa assessed as inhibition of bacterial growth; type: functional, organism-based
[9] = tested on: Pseudomonas aeruginosa; assay: Antibacterial activity against efflux pump lacking/recombinant OM pore producing Pseudomonas aeruginosa incubated for 24 hrs by twofold serial dilution method; type: functional; how it was run: as §2
[10] = tested on: Acinetobacter baumannii; assay: Antibacterial activity against efflux pump lacking/recombinant OM pore producing Acinetobacter baumannii incubated for 24 hrs by twofold serial dilution method; type: functional; how it was run: as §2
[11] = tested on: Acinetobacter baumannii; assay: Antibacterial activity against efflux pump lacking Acinetobacter baumannii assessed as inhibition of bacterial growth; type: functional, organism-based
[12] = tested on: Acinetobacter baumannii; assay: Antibacterial activity against wild type Acinetobacter baumannii assessed as inhibition of bacterial growth; type: functional, organism-based
[13] = tested on: Pseudomonas aeruginosa; assay: Antibacterial activity against efflux pump lacking/recombinant OM pore producing Pseudomonas aeruginosa assessed as inhibition of bacterial growth; type: functional, organism-based
[14] = tested on: Escherichia coli; assay: Antibacterial activity against wild type Escherichia coli assessed as inhibition of bacterial growth; type: functional, organism-based
[15] = tested on: Escherichia coli; assay: Antibacterial activity against Escherichia coli SQ110 DTC G2032A incubated for 24 hrs by twofold serial dilution method; type: functional; how it was run: as §1
[16] = tested on: Escherichia coli; assay: Antibacterial activity against efflux pump lacking Escherichia coli assessed as inhibition of bacterial growth; type: functional, organism-based
[17] = tested on: Escherichia coli; assay: Antibacterial activity against efflux pump lacking/recombinant OM pore producing Escherichia coli incubated for 24 hrs by twofold serial dilution method; type: functional
How it was run: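 E. coli efflux-knockout/hyperporinated strain grown in M9 medium with 50 mM MOPS (pH 7.2) and 0.2% xylose. OM pore induced with 0.1% arabinose. Compounds come from 10 mM DMSO stocks and are twofold serially diluted in 96-well plates.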

[18] = tested on: Escherichia coli; assay: Antibacterial activity against Escherichia coli SQ110 DTC incubated for 24 hrs by twofold serial dilution method; type: functional; how it was run: as §2
[19] = tested on: Escherichia coli; assay: Antibacterial activity against efflux pump lacking/recombinant OM pore producing Escherichia coli assessed as inhibition of bacterial growth; type: functional, organism-based
[20] = tested on: Acinetobacter baumannii; assay: Antibacterial activity against recombinant OM pore producing Acinetobacter baumannii assessed as inhibition of bacterial growth; type: functional, organism-based
[21] = tested on: Klebsiella pneumoniae; assay: Antibacterial activity against multidrug resistant Klebsiella pneumoniae ATCC43816 assessed as inhibition of bacterial growth incubated for 24 hrs in MHI medium by twofold serial dilution method; type: functional
[22] = tested on: Klebsiella pneumoniae; assay: Antibacterial activity against multidrug resistant Klebsiella pneumoniae ATCC43816 assessed as inhibition of bacterial growth incubated for 24 hrs in MHI medium by twofold serial dilution method; settings: ATCC43816, 24 h
[23] = tested on: Pseudomonas aeruginosa; assay: Antibacterial activity against multidrug resistant Pseudomonas aeruginosa BAA 2109 assessed as inhibition of bacterial growth incubated for 24 hrs in […] medium by twofold serial dilution method; type: functional
[24] = tested on: Pseudomonas aeruginosa; assay: Antibacterial activity against multidrug resistant Pseudomonas aeruginosa BAA 2109 assessed as inhibition of bacterial growth incubated for 24 hrs in MHI medium by twofold serial dilution method; type: functional
[25] = tested on: Acinetobacter baumannii; assay: Antibacterial activity against multidrug resistant Acinetobacter baumannii AYE assessed as inhibition of bacterial growth incubated for 24 hrs in M9-MOPS medium by twofold serial dilution method; type: functional
[26] = tested on: Klebsiella pneumoniae; assay: Antibacterial activity against multidrug resistant Klebsiella pneumoniae ATCC13883 assessed as inhibition of bacterial growth incubated for 24 hrs in MHI medium by twofold serial dilution method; type: functional
[27] = tested on: Pseudomonas aeruginosa; assay: Antibacterial activity against multidrug resistant Pseudomonas aeruginosa BAA 2108 assessed as inhibition of bacterial growth incubated for 24 hrs in MHI medium by twofold serial dilution method; type: functional
[28] = tested on: Klebsiella pneumoniae; assay: Antibacterial activity against multidrug resistant Klebsiella pneumoniae ATCC13883 assessed as inhibition of bacterial growth incubated for 24 hrs in M9-MOPS medium by twofold serial dilution method; type: functional
[29] = tested on: Acinetobacter baumannii; assay: Antibacterial activity against multidrug resistant Acinetobacter baumannii AYE assessed as inhibition of bacterial growth incubated for 24 hrs in MHI medium by twofold serial dilution method; type: functional
[30] = tested on: Pseudomonas aeruginosa; assay: Antibacterial activity against multidrug resistant Pseudomonas aeruginosa BAA 2108 assessed as inhibition of bacterial growth incubated for 24 hrs in M9-MOPS medium by twofold serial dilution method; type: functional
[31] = tested on: Acinetobacter baumannii; assay: Antibacterial activity against multidrug resistant Acinetobacter baumannii Ab5075 assessed as inhibition of bacterial growth incubated for 24 hrs in M9-MOPS medium by twofold serial dilution method; type: functional
[32] = tested on: Acinetobacter baumannii; assay: Antibacterial activity against multidrug resistant Acinetobacter baumannii Ab5075 assessed as inhibition of bacterial growth incubated for 24 hrs in MHI medium by twofold serial dilution method; type: functional
[33] = tested on: Klebsiella pneumoniae; assay: Antibacterial activity against multidrug resistant Klebsiella pneumoniae ATCC43816 assessed as inhibition of bacterial growth incubated for 24 hrs in M9-MOPS medium by twofold serial dilution method; type: functional
[34] = tested on: Klebsiella aerogenes; assay: Antibacterial activity against multidrug resistant Klebsiella aerogenes ATCC13048 assessed as inhibition of bacterial growth incubated for 24 hrs in M9-MOPS medium by twofold serial dilution method; type: functional
[35] = tested on: Klebsiella aerogenes; assay: Antibacterial activity against multidrug resistant Klebsiella […] assessed as inhibition of bacterial growth incubated for 24 hrs in MHI medium by twofold serial dilution method; type: functional

Structure (SMILES)	MIC [1] [µM]	IC50 [2] [µM]	IC50 [3] [µM]	IC50 [4] [µM]	MIC [5] [µM]	IC50 [6] [µM]	MIC [7] [µM]	IC50 [8] [µM]	MIC [9] [µM]	MIC [10] [µM]	IC50 [11] [µM]	IC50 [12] [µM]	IC50 [13] [µM]	IC50 [14] [µM]	MIC [15] [µM]	IC50 [16] [µM]	MIC [17] [µM]	MIC [18] [µM]	IC50 [19] [µM]	IC50 [20] [µM]	also measured
O=C1O[C@@H](CO)CN1c1ccc(-c2ccc(CO)cc2)c(F)c1	25 (≈ 7.93 µg/mL)	5.3	17.6	4.6	> 100	> 100	1.56 (≈ 0.495 µg/mL)	> 100	6.25	12.5	4.4	45.3	5.5	67.9	50 (≈ 15.9 µg/mL)	3.9	25	12.5 (≈ 3.97 µg/mL)	3.7	5.7	–
C[n+]1ccc(-c2ccc(-c3ccc(N4C[C@H](CO)OC4=O)cc3F)cc2)cc1	12.5	> 100	1.7	10.8	> 100	> 100	12.5	> 100	12.5	50	64	> 100	> 100	15.4	25	0.5	12.5	3.12	0.5	10	MIC [21]: > 200 µM; MIC [22]: > 200 µM; MIC [23]: > 200 µM; MIC [24]: > 200 µM; MIC [25]: > 200 µM; MIC [26]: > 200 µM; MIC [27]: > 200 µM; MIC [28]: 100 µM; MIC [29]: > 200 µM; MIC [30]: > 200 µM; MIC [31]: 200 µM; MIC [32]: > 200 µM; MIC [33]: > 200 µM; MIC [34]: 50 µM
O=C1O[C@@H](CO)CN1c1ccc(-c2cccnc2)c(F)c1	25 (≈ 7.21 µg/mL)	4.7	14.5	4.3	> 100	75.3	1.56 (≈ 0.45 µg/mL)	> 100	6.25	12.5	4.3	19	6	> 100	50 (≈ 14.4 µg/mL)	2.8	25	12.5 (≈ 3.6 µg/mL)	3.2	19	MIC [21]: > 200 µM; MIC [22]: > 200 µM; MIC [23]: > 200 µM; MIC [24]: > 200 µM; MIC [25]: 100 µM (≈ 28.8 µg/mL); MIC [26]: > 200 µM; MIC [27]: > 200 µM; MIC [28]: 200 µM (≈ 57.7 µg/mL); MIC [29]: > 200 µM; MIC [30]: > 200 µM; MIC [31]: 100 µM (≈ 28.8 µg/mL); MIC [32]: > 200 µM; MIC [33]: > 200 µM; MIC [34]: 200 µM (≈ 57.7 µg/mL)
NCc1ccc(-c2ccc(N3C[C@H](CO)OC3=O)cc2F)cc1	50 (≈ 15.8 µg/mL)	3.3	2.6	8.2	> 100	26.3	6.25 (≈ 1.98 µg/mL)	23	12.5	25	17.7	54.5	8.1	18.1	100 (≈ 31.6 µg/mL)	1.7	> 100	50 (≈ 15.8 µg/mL)	2.6	14.3	MIC [21]: > 200 µM; MIC [22]: > 200 µM; MIC [23]: > 200 µM; MIC [24]: > 200 µM; MIC [25]: > 200 µM; MIC [26]: > 200 µM; MIC [27]: > 200 µM; MIC [28]: 100 µM (≈ 31.6 µg/mL); MIC [29]: > 200 µM; MIC [30]: > 200 µM; MIC [31]: > 200 µM; MIC [32]: > 200 µM; MIC [33]: 200 µM (≈ 63.3 µg/mL); MIC [34]: 100 µM (≈ 31.6 µg/mL)
NCc1ccc(-c2ccc(N3C[C@H](CO)OC3=O)cc2F)cc1O	50 (≈ 16.6 µg/mL)	2.2	23.3	15.4	> 100	40.8	–	55.9	6.25	25	15.4	37.6	0.2	66.1	100 (≈ 33.2 µg/mL)	10	50	25 (≈ 8.31 µg/mL)	10.3	37.6	MIC [21]: > 200 µM; MIC [35]: 200 µM (≈ 66.5 µg/mL); MIC [23]: > 200 µM; MIC [24]: > 200 µM; MIC [25]: > 200 µM; MIC [26]: > 200 µM; MIC [27]: > 200 µM; MIC [28]: 50 µM (≈ 16.6 µg/mL); MIC [29]: > 200 µM; MIC [30]: > 200 µM; MIC [31]: > 200 µM; MIC [32]: > 200 µM; MIC [33]: 100 µM (≈ 33.2 µg/mL); MIC [34]: 12.5 µM (≈ 4.15 µg/mL)
O=C(O)c1ccc(-c2ccc(N3C[C@H](CO)OC3=O)cc2F)cc1	25 (≈ 8.28 µg/mL)	> 100	> 100	10.2	> 100	> 100	6.25 (≈ 2.07 µg/mL)	> 100	> 100	50	12.8	> 100	8.9	> 100	50 (≈ 16.6 µg/mL)	54	12.5	25 (≈ 8.28 µg/mL)	2.6	55.5	–
C[n+]1cccc(-c2ccc(-c3ccc(N4C[C@H](CO)OC4=O)cc3F)cc2)c1	25	29.7	7.8	12.6	> 100	28.1	12.5	> 100	25	25	29.7	> 100	18.1	98.4	50	1.2	25	12.5	2.1	13.9	–
O=C1O[C@@H](CO)CN1c1ccc(-c2ccc(OC(F)(F)F)cc2)c(F)c1	> 100	18.6	76.9	6.4	> 100	> 100	6.25 (≈ 2.32 µg/mL)	> 100	> 100	25	16.3	> 100	3.1	> 100	> 100	17.2	> 100	100 (≈ 37.1 µg/mL)	18.8	25.6	–
O=C1O[C@@H](CO)CN1c1ccc(-c2cccc(CO)c2)c(F)c1	–	15.5	1.5	7.6	–	> 100	–	> 100	–	–	5.4	45.8	13	66.9	–	1.5	–	–	2	10.8	MIC [21]: > 200 µM; MIC [22]: > 200 µM; MIC [23]: > 200 µM; MIC [24]: > 200 µM; MIC [25]: 200 µM (≈ 63.5 µg/mL); MIC [26]: > 200 µM; MIC [27]: > 200 µM; MIC [28]: 200 µM (≈ 63.5 µg/mL); MIC [29]: > 200 µM; MIC [30]: > 200 µM; MIC [31]: 200 µM (≈ 63.5 µg/mL); MIC [32]: > 200 µM; MIC [33]: > 200 µM; MIC [34]: > 200 µM
